# Results from PubChem BioAssay AID504383 (The Scripps Research Institute Molecular Screening Center, 2011).
# Screen size: about 2,500 compounds; about 1,200 (48%) were called active. The set was probably picked from earlier hits. The list shows a part of the results. Values without a mark were called inactive.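 Rule for the calls: active = mean activation above the low control average plus 3 SD, as set in the primary screen (cut at about 12% in these data); inactive = the rest.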
# Biological target: Troponin I, cardiac muscle (Homo sapiens) + Troponin T, cardiac muscle (Homo sapiens) + Troponin C, slow skeletal and cardiac muscles (Homo sapiens) (UniProt P19429+P45379+P63316)
# Assay: cardiac RTF calcium sensitivity activators, confirmation, biochemical, IANBD-TnC fluorescence, triplicate (AID 504383);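 note: 0% = DMSO at 0.472 mM calcium and 100% = DMSO at 2.9 mM calcium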
# Conditions: IANBD-labeled cardiac RTF, Ca2+ sensitivity fluorescence; at 7.2 µM; hits give high values; scaled from EC20 to saturating calcium; tested at EC20 calcium, 0.472 mM
# Summary of the method: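 Assay system: labelled regulated thin filament protein complex; schedule: 15 min compound incubation with filaments at 25 °C; benchmarks: low control EC20 calcium, high control EC100 calcium; reagent: Ca2+ 0.472 mM, EC20 level; doses: one dose, 7.2 µM nominal; evaluation: fluorescence gain scaled between EC20 and EC100 calcium controls; signal: filament fluorescence intensity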
row,SMILES,activation
1,Cc1cc(C)c(C#N)c(SCc2nnc(-c3ccccc3)o2)n1,50.8% (active)
2,COc1ccc(N=Nc2nc3cc(Br)c(Br)cc3n2C)c(OC)c1,2020% (active)
3,CCOc1cc(N(CC)CC)ccc1/C=C(/C#N)c1nc2ccccc2[nH]1,5.8%
4,COc1ccc(-c2c(C#N)c(N)nc3sc(C(=O)c4ccccc4)c(N)c23)cc1,-1.46%
5,COC(=O)C1=COC(C)C2CN3CCc4c([nH]c5cc(OC)c(OC)cc45)C3CC12 (centres undefined),15.2% (active)
6,O=C(c1ccccc1)N1C(=O)C(c2ccccc2)Oc2ccccc21 (centres undefined),1.2%
7,COc1cccc2c1C(=O)c1c(O)c3c(c(O)c1C2=O)C[C@@](O)(C(=O)CO)C[C@@H]3OC1CC(N)C(O)C(C)O1 (some centres undefined),9.17%
8,CCOC(=O)c1sc(N)c(C#N)c1COC(=O)CNC(=O)c1cc(OC)c(OC)c(OC)c1,67.4% (active)
9,N#C/C(=C/c1ccc(N2CCCCC2)o1)C(=O)NCCc1c[nH]c2ccccc12,40.9% (active)
10,COc1cc(/C=C2/SC(=S)N(CCC(=O)Nc3ccccc3)C2=O)cc(OC)c1OC,1.16%
11,C=CCOc1ccc(/C=C2\SC(=Nc3cccnc3)NC2=O)cc1,6.73%
12,CCOc1cc(C2C3=C(CCCC3=O)N(C)C3=C2C(=O)CCC3)cc(Cl)c1O,6.5%
13,CC(C)OC(=O)CN1C(=O)S/C(=C/c2ccc(N3CCCCC3)o2)C1=O,13% (active)
14,COc1ccccc1N1CCN(C(=O)c2ccc(Cn3c(=O)[nH]c4ccsc4c3=O)cc2)CC1,125% (active)
15,COC(=O)CCC(=O)OC1(C)C(=O)C=C2C=C(C3CC3)N(c3cccc(C#N)c3)C=C2C1=O (centres undefined),0.81%
16,COc1ccc2cc(C(=O)N/N=C/c3sc4ccccc4c3O)ccc2c1,277% (active)
17,O=C(COC(=O)C1CC2C=CC1C2)Nc1cccc(S(=O)(=O)N2CCCCCC2)c1 (centres undefined),5.75%
18,Cc1cc(C)c(S(=O)(=O)Nc2ccc3[nH]c(=O)[nH]c3c2)c(C)c1,21.2% (active)
19,CCCCN(C(=O)c1ccc([N+](=O)[O-])o1)c1c(N)n(CCCC)c(=O)[nH]c1=O,5.49%
20,O=C(CSc1nc2ncc(Br)cc2[nH]1)c1cccc([N+](=O)[O-])c1,64% (active)
21,CCOc1ccc(NC(=O)/C(C#N)=C/c2ccc(N3CCCC3)c(C)c2)cc1,2.19%
22,COc1ccccc1-c1nnc(SCc2nc3ccccc3s2)n1C,29.9% (active)
23,Cc1ccc(-n2nnnc2C(=Cc2ccc(N(C)C)cc2)c2nnnn2-c2ccc(C)cc2)cc1,14.4% (active)
24,CCOC(=O)C(C)(C)Sc1nc2c(cnn2-c2ccc(Cl)cc2)c(=O)[nH]1,185% (active)

row,SMILES,activation
1,CC(=O)n1cc(CO)c2ccccc21,262% (active)
2,C=CCNC(=S)NNC(=O)c1ccc(OCC(C)C)cc1,4.58%
3,O=C(Cc1c(F)cccc1Cl)Nc1nccs1,1.97%
4,C=CCNC(=S)N(CC=C)C1CCS(=O)(=O)C1 (centres undefined),6.54%
5,CCC(CC)c1nnc(NC(=O)/C=C/c2ccco2)s1,18.8% (active)
6,Cc1ccc(Cn2c(Sc3nnc(C)s3)nc3c2c(=O)[nH]c(=O)n3C)cc1,108% (active)
7,Cc1nnc(NC(=O)CS(=O)(=O)Cc2ccccc2)s1,5.16%
8,O=C1c2cccc3c(O)ccc(c23)C(=O)N1Cc1ccccc1,33.7% (active)
9,Cc1ccc(NC(=O)CC2SC3=NCCCN3C2=O)c(C)c1 (centres undefined),9.67%
10,CCOc1ccc(Nc2nc(N)c([N+](=O)[O-])c(NCc3ccccc3)n2)cc1,7.49%
11,Oc1ccc2nnc3c(Br)cnn3c2c1,7.23%
12,CC(C(=O)N1CCc2ccccc2C1)N1C(=O)c2ccccc2C1=O (centres undefined),2.65%
13,COc1ccc(OC)c(NC(=O)CNC(=O)Cn2c(C)cc3ccccc3c2=O)c1,3680% (active)
14,CCC(=O)Nc1ccc(NC(=S)NC(=O)c2oc3ccccc3c2C)cc1,1.23%
15,CCCC(=O)Nc1ccc(-c2cnc(-c3ccc(NC(=O)CCC)cc3)nc2)cc1,13.5% (active)
16,CCOC(=O)CSc1nc2c(c(=O)n(C)c(=O)n2C)n1Cc1ccccc1F,1280% (active)
17,CCCCn1c(N)c(N(CC(C)C)C(=O)Cc2ccc(S(=O)(=O)N3CCOCC3)s2)c(=O)[nH]c1=O,8.87%
18,O=C(COC(=O)C1CCC1)NCc1ccccc1,286% (active)
19,CCOC(=O)CC1=NS(=O)(=O)c2ccccc2N1,9.51%
20,Cc1cccc(N2CCN(C(=O)Cn3nc(Cc4ccncc4)c4ccccc4c3=O)CC2)c1C,25.3% (active)
21,O=C(O)[C@@H]1[C@H]2C[C@H]3c4[nH]c5ccccc5c4CCN3C[C@@H]2CC[C@@H]1O,1.98%
22,Cc1cc(C)n2nc3nc4c(cc3c2n1)CCCC4,89.3% (active)
23,N#C/C(=C/c1ccc(N2CCCCCC2)o1)c1cccc(F)c1,99.3% (active)
24,COc1ccccc1N1C(=O)c2cccc3c(N(C)CCO)ccc(c23)C1=O,7.87%

row,SMILES,activation
1,CN(C)c1ccc(/C=C/c2nc3ccccc3c(=O)n2-c2ccc(C(=O)O)cc2)cc1,2.26%
2,O=C1NC(c2cccc([N+](=O)[O-])c2)Oc2ccccc21 (centres undefined),10.3%
3,O=C(NCc1ccco1)c1cccc2c1C(=O)c1ccc(N3CCCC3)cc1S2(=O)=O,7.33%
4,O=C(O)c1cccc2c1-c1c(cccc1[N+](=O)[O-])C2,1890% (active)
5,CC(=O)Nc1ccc(N2C(=O)CSC2c2ccc(F)cc2)cc1 (centres undefined),81.7% (active)
6,COc1ccc(C(=O)c2sc3nc(-c4ccccc4)ccc3c2N)cc1,85.5% (active)
7,CC(C)(C)OC(=O)NCCCC[C@@H](C(=O)N1CCN(C(=O)OC(C)(C)C)CC1)n1cc(CCC(=O)O)nn1,7.02%
8,Cc1cc(-c2ccccc2C(=O)NC2CCCCC2)on1,6.39%
9,O=c1oc2ccccc2cc1-c1ccc(O)cc1O,94.9% (active)
10,Cc1cccc(CN2C(=O)N/C(=C/c3ccc(C)s3)C2=O)c1,8.39%
11,CCN1CCN(C2=CC3=CC(=C(C#N)C#N)CCC3CC2)CC1 (centres undefined),0.71%
12,COc1ccc2c(Cl)c(C(=O)N/N=C3\CCCC(=O)C3)sc2c1,47.6% (active)
13,Cc1cc(C)nc(NC(=O)c2ccc(Cl)c(Cl)c2)n1,12.3% (active)
14,CCSc1nnc(-c2sc3nnc(-c4ccccc4)c(-c4ccccc4)c3c2N)o1,6.28%
15,COc1cc(/C=C2\CCC(C)C3=C(c4cc(OC)c(OC)c(OC)c4)C(C#N)=C(N)OC32)cc(OC)c1OC (centres undefined),36.4% (active)
16,CCn1c(O)c(/C=N/NC(=O)c2ccncc2)c(=O)n(CC)c1=S,10.1%
17,O=C(c1ccccc1Nc1ccc(SC(F)F)cc1)N1CCCCC1,5.45%
18,CCN(CC)C(=O)C1CCC(CNS(=O)(=O)c2cccc3cccnc23)CC1 (centres undefined),0.91%
19,O=[N+]([O-])c1ccc(NN=Cc2cccc3ccccc23)nc1,31.4% (active)
20,O=C(NCCc1ccc(F)cc1)c1cccc2c1C(=O)c1ccc(N3CCC(Cc4ccccc4)CC3)cc1S2(=O)=O,107% (active)
21,C[C@H](CO)NC(=O)[C@@H]1C[C@H]1[C@@H](NP(=O)(c1ccccc1)c1ccccc1)c1ccccc1,1.68%
22,CC(O)c1cccc(N=Cc2ccc3ccccc3c2O)c1 (centres undefined),13.9% (active)
23,O=C(c1cccc(F)c1)N1CCN(C(=O)c2cc(-c3ccc(Cl)cc3Cl)on2)CC1,3.41%
24,O=C1c2cccc3c(N4CCCCC4)ccc(c23)C(=O)N1c1ccc(O)cc1,10.7%

row,SMILES,activation
1,CC1=Nc2ccccc2/C1=C/c1sc(=S)n(-c2cccc(C(=O)O)c2)c1O,13.1% (active)
2,CCC1(C)COC(c2ccc(OC)c(OC)c2)OC1 (centres undefined),1.48%
3,Cn1cccc1/C=C1\SC(=S)N(NC(=O)c2ccc(Cl)cc2)C1=O,16.8% (active)
4,CC1=CC=CN2CC(O)CN=C12 (centres undefined),25.4% (active)
5,O=C(COC(=O)c1ccc(O)cc1)Nc1ccc2c(c1)OCCO2,78.5% (active)
6,O=C1/C(=C/c2cccs2)N=C(c2cccs2)N1Nc1ccccc1,18.7% (active)
7,O=[N+]([O-])c1cc(-c2nc(-c3ccncc3)no2)ccc1Cl,7.62%
8,COc1ccc2[nH]c3c(c2c1)CCNC3c1ccc([N+](=O)[O-])o1 (centres undefined),2.79%
9,CCN(CC(=O)Nc1c(F)cccc1F)C(=O)CNC(=O)COc1ccccc1,-0.22%
10,Cc1ccsc1C1C=C(c2cccc(Br)c2)Nc2ncnn21 (centres undefined),1.58%
11,O=S(=O)(c1ccccc1Cl)N1CCC(Cc2ccccc2)CC1,10.4%
12,C/C(N)=C(/C#N)C(=O)CSc1n[nH]c(-c2cccs2)n1,11.4%
13,CCc1nc(Nc2ccc(O)cc2)c2oc3ccccc3c2n1,56.6% (active)
14,CC(=O)C1=C(C)N(CC2CC2)C(=O)N[C@H]1c1ccc(Br)cc1,102% (active)
15,COc1cc2nc(/C=C/c3ccc(N(C)C)cc3)sc2cc1SC,-0.52%
16,Cc1[nH]c2ccccc2c1/C=C/c1cc[n+](C)cc1,11.9% (active)
17,COc1ccc(CN2CCC(=O)N([C@H](CO)c3ccccc3)CC2)cc1,21.1% (active)
18,O=C1CC(/C=C/c2ccco2)=Nc2ccccc2N1,7.68%
19,O=C(Nc1ccc(Br)cc1)C(c1ccccc1)c1ccccc1,3.94%
20,CSc1nnc(-c2ccc(S(=O)(=O)N3CCCC3)cc2)n1C,-0.41%
21,Cn1c(-c2ccc(C=O)s2)nc2c3ccccc3c3ccccc3c21,25.8% (active)
22,CCN(CC)c1ccc2c(c1)oc(=O)c1c(Cl)cc(=O)oc12,63.5% (active)
